# Reference: article PMC2956778 (Biochemical and biophysical research communications, 2010)
# Entries after “also recorded” stand apart in the source; their conditions may differ. Where two headings read alike, the source gives them in different places.
# Assays:
# [1] = Membrane permeability assay; parameters: species or system rabbit
# [2] = biological target: Ca2+-saturated CaM bound to RyR1 (skeletal SR vesicles) (Homo sapiens, UniProt P0DP23); assay: [35S]CaM binding to skeletal SR vesicles; parameters: species or system rabbit; details: for Effect on [35S]CaM binding to SR vesicles: LPC effect probably an artefact (also decreased nonspecific binding)
# [3] = test system: microsomes from bovine brain cerebrum
# [4] = test system: complex between CaM and the peptide representing the CaM-binding domain of RyR1; details: cited from earlier work
# [5] = biological target: RyR1 (skeletal SR vesicles) (Oryctolagus cuniculus, UniProt P11716); assay: [3H]ryanodine binding to skeletal SR vesicles; parameters: species or system rabbit; details: for Effect on [3H]ryanodine binding: 50 μM free Ca2+
# [6] = biological target: purified RyR1 (Oryctolagus cuniculus, UniProt P11716); assay: Single channel recordings of purified RyR1 in planar lipid bilayers; type: biochemical, rabbit; details: for Ac1 / Ac2 / Ao1 / Ao2 / Po / τc1 / τc2 (lifetime of the second closed state) / τo1 / τo2 / No. of events: +1 μM SPC; for No. of events: 2 min recordings; for Single channel open probability (Po), representative recording: after 1 μM SPC cis
# Procedure, shortened: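 Purified RyR1 from rabbit SR: CHAPS-solubilised, sucrose-gradient purified, reconstituted into phosphatidylcholine liposomes, fused cis into PE:PS:PC (5:3:2) n-decane bilayers. Symmetrical 0.25 M KCl, 20 mM K-HEPES pH 7.4, 22 μM free Ca²⁺ cis. Test compound added cis. For +CaM, 30 min room-temperature preincubation with 1 μM CaM, then 100 nM CaM cis. Recorded at ±35 mV, sampled 10 kHz, filtered 2 kHz, ≥2 min per condition. Dwell times fitted by maximum likelihood to exponential sums.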
# [7] = test system: microsomes from bovine brain cerebrum; assay: Ca2+ release from brain microsomes; details: data not shown
# Sequence of RyR1 (skeletal SR vesicles) (P11716 whole entry): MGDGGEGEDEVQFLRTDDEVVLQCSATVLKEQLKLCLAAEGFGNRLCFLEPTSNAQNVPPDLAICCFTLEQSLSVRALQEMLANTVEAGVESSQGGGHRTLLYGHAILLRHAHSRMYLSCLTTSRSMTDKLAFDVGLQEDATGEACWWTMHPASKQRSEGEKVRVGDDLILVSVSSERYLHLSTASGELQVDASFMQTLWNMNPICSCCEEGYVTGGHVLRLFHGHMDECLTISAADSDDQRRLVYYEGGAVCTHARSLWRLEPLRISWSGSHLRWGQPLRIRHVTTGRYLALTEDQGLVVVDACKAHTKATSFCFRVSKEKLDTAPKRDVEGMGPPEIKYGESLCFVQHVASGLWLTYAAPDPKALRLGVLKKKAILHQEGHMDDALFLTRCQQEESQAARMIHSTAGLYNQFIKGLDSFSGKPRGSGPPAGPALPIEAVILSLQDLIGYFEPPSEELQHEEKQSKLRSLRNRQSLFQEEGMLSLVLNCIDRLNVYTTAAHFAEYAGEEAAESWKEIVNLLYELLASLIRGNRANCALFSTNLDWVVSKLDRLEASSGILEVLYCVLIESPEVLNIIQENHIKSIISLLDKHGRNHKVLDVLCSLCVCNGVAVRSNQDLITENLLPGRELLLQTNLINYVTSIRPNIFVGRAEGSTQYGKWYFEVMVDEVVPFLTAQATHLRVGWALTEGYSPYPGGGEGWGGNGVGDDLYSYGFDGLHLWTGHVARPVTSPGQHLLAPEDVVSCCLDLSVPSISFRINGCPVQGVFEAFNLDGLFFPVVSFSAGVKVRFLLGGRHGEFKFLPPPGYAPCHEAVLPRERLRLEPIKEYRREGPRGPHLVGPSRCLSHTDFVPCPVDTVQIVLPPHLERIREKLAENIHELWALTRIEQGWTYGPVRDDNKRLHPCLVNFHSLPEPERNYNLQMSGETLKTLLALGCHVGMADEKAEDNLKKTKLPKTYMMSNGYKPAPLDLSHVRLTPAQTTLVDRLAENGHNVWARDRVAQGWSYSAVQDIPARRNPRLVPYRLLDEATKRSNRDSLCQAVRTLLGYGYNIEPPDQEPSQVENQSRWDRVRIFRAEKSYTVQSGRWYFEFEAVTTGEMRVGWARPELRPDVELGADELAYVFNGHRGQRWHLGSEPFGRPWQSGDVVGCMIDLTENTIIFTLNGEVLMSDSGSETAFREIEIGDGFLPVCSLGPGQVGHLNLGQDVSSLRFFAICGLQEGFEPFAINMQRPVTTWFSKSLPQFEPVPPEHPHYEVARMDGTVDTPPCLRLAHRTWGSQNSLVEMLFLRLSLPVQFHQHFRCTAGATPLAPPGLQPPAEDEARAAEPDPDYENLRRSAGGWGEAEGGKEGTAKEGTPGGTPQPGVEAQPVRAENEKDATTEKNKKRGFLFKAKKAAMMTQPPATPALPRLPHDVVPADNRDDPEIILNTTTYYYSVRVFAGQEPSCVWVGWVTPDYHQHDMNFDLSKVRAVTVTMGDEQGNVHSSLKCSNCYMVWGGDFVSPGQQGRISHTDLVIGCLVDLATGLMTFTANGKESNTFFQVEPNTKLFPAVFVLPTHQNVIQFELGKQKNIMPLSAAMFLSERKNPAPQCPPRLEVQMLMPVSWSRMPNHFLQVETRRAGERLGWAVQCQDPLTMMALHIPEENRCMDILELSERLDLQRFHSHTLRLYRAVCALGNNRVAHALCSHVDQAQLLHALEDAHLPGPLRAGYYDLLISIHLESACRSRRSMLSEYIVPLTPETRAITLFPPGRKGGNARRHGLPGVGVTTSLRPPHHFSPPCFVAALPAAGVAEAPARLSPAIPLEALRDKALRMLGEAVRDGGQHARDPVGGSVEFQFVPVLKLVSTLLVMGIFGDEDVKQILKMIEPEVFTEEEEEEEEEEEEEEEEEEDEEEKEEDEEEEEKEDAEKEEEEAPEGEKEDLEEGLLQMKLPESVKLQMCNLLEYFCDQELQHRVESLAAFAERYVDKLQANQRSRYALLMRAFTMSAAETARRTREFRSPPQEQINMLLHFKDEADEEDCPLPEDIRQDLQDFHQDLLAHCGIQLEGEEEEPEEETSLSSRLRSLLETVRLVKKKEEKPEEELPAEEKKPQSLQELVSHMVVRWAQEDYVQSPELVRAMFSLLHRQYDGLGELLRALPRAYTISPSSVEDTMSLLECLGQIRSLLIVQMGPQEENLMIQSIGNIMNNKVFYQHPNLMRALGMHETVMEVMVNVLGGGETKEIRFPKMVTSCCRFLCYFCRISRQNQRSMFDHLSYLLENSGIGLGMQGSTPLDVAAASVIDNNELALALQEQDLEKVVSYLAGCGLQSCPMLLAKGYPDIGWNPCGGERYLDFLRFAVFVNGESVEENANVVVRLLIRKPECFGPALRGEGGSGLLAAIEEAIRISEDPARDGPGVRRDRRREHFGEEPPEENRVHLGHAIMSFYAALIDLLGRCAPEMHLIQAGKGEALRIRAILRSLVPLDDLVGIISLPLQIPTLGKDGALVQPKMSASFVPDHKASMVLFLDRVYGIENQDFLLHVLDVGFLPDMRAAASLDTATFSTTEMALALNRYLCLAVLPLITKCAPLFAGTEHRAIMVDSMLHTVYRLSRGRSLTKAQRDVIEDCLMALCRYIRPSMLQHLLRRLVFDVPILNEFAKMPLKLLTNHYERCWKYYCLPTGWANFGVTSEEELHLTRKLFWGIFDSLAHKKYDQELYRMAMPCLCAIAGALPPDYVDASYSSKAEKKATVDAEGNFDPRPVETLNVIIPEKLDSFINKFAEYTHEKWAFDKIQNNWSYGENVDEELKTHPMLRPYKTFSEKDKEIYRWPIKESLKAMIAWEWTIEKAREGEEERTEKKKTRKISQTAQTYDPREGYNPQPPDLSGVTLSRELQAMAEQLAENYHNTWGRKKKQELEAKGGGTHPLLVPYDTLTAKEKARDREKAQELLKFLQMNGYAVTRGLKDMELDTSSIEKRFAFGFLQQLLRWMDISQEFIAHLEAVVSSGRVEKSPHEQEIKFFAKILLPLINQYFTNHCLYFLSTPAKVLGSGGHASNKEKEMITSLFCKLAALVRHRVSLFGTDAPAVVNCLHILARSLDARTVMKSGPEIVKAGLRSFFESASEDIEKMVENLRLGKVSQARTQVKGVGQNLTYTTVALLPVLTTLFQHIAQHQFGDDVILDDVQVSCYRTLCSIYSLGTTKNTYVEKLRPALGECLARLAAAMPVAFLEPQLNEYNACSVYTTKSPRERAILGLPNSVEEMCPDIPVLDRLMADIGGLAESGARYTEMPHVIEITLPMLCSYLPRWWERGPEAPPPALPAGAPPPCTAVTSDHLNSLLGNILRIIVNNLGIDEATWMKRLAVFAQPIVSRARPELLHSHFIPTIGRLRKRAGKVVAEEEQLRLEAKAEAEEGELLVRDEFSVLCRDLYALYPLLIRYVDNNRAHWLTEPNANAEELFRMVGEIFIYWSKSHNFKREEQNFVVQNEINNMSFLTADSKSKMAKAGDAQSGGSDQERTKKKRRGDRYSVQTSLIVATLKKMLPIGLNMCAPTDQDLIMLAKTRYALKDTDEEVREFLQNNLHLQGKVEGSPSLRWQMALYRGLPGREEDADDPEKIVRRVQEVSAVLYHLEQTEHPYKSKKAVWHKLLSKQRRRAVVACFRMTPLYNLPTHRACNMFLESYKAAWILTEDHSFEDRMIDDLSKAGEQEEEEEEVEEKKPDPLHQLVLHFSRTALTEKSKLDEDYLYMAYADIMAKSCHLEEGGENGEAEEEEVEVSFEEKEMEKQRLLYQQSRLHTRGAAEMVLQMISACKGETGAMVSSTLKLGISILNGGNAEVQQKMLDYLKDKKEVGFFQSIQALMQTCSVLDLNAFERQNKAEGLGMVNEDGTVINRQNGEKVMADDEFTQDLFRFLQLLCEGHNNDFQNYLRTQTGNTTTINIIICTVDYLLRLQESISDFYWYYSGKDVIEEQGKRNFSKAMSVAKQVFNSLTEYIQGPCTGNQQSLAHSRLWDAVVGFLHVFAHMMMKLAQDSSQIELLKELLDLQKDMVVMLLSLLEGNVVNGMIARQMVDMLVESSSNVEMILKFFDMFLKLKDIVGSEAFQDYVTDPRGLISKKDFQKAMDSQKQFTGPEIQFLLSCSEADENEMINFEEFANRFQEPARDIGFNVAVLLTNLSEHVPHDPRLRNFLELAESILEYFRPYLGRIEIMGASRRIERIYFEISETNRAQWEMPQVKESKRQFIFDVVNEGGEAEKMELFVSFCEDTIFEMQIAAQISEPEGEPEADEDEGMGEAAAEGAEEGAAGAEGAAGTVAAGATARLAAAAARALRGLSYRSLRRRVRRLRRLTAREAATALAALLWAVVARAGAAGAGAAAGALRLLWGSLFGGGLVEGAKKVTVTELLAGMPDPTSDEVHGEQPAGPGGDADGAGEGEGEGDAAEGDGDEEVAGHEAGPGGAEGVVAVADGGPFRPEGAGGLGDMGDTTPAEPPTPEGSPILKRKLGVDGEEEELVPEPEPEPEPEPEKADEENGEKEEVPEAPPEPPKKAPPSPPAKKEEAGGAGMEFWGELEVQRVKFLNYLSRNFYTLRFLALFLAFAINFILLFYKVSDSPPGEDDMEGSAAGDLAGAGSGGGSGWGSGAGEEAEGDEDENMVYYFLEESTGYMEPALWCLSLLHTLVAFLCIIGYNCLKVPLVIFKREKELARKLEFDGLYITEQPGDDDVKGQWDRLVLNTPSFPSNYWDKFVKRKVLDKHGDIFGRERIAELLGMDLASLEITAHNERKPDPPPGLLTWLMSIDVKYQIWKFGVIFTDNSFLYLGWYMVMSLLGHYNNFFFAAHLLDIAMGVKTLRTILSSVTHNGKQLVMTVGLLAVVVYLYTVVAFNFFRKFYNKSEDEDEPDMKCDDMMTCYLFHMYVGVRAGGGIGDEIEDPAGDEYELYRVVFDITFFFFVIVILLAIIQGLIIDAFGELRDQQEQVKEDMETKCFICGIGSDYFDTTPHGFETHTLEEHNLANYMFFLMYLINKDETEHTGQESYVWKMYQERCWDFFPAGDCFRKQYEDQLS
# Sequence of purified RyR1 (P11716 whole entry, the tested form may be a part): as the sequence (P11716 whole entry) above
compound,measurement,setting,value
C[C@H](CCC(=O)NCCC[N+](C)(C)CCCS(=O)(=O)[O-])[C@H]1CC[C@H]2[C@@H]3[C@H](O)C[C@@H]4C[C@H](O)CC[C@]4(C)[C@H]3C[C@H](O)[C@]12C [CHAPS],Effect on glucose permeability of SR vesicles,[1]; 1% CHAPS detergent,released a large amount of stored glucose
"CCCCCCCC/C=C\CCCCCCCC(=O)OCC(O)COP(=O)(O)O (centres unmarked) [LPA, oleoyl-lysophosphatidic acid]",Effect on [35S]CaM binding to SR vesicles,[2],ineffective
same,Effect on glucose permeability of SR vesicles,[1]; 50 μM lysophospholipid,do not disrupt the permeability barrier
same,Ca2+ release from brain microsomes,[3],released a large amount of Ca^2+
"CCCCCCCC/C=C\CCCCCCCC(=O)OC[C@@H](O)COP(=O)([O-])OCC[N+](C)(C)C [LPC, oleoyl-lysophosphatidylcholine]",Effect on [35S]CaM binding to SR vesicles,[2],decreased; also recorded: significantly decrease
same,Effect on glucose permeability of SR vesicles,[1]; 50 μM lysophospholipid,do not disrupt the permeability barrier
same,Ca2+ release from brain microsomes,[3],released a large amount of Ca^2+
same,Effect in peptide binding experiments,[4],without action
"CCCCCCCCCCCCC/C=C/[C@@H](O)[C@@H](N)COP(=O)(O)O [S1P, D-erythro-sphingosine-1-phosphate]",Effect on [3H]ryanodine binding,[5]; absence of CaM,minor inhibitory effect
same,Effect on [3H]ryanodine binding,[5]; presence of CaM,further decreased
same,Effect on [35S]CaM binding to SR vesicles,[2],ineffective
same,Effect on glucose permeability of SR vesicles,[1]; 50 μM lysophospholipid,do not disrupt the permeability barrier
"CCCCCCCCCCCCC/C=C/[C@@H](O)[C@@H](N)COP(=O)(O)OCC[N+](C)(C)C [SPC, D-erythro-sphingosylphosphorylcholine]",Ac1,[6]; 22 μM Ca2+,0.994 ± 0.003
same,Ac2,[6]; 22 μM Ca2+,0.006 ± 0.003
same,Ao1,[6]; 22 μM Ca2+,0.81 ± 0.18
same,Ao2,[6]; 22 μM Ca2+,0.19 ± 0.18
same,Po,[6]; 22 μM Ca2+,0.24 ± 0.10
same,τc1,[6]; 22 μM Ca2+,1.07 ± 0.68 ms
same,τc2 (lifetime of the second closed state),[6]; 22 μM Ca2+,452 ± 140 ms
same,τo1,[6]; 22 μM Ca2+,0.24 ± 0.19 ms
same,τo2,[6]; 22 μM Ca2+,5.09 ± 3.32 ms
same,Ac1,[6]; 22 μM Ca2+ and 100 nM CaM,0.96 ±0.03
same,Ac2,[6]; 22 μM Ca2+ and 100 nM CaM,0.04 ± 0.03
same,Ao1,[6]; 22 μM Ca2+ and 100 nM CaM,0.94 ± 0.05
same,Ao2,[6]; 22 μM Ca2+ and 100 nM CaM,0.06 ± 0.05
same,Po,[6]; 22 μM Ca2+ and 100 nM CaM,0.18 ± 0.09
same,τc1,[6]; 22 μM Ca2+ and 100 nM CaM,2.81 ± 1.66 ms
same,τc2 (lifetime of the second closed state),[6]; 22 μM Ca2+ and 100 nM CaM,619 ± 242 ms
same,τo1,[6]; 22 μM Ca2+ and 100 nM CaM,0.16 ± 0.12 ms
same,τo2,[6]; 22 μM Ca2+ and 100 nM CaM,3.12 ± 2.10 ms
same,No. of events,[6]; 22 μM Ca2+ and 100 nM CaM,"10,392 ±2633"
same,No. of events,[6]; 22 μM Ca2+,9767 ± 1884
same,"Single channel open probability (Po), representative recording","[6]; 100 nM CaM, control Po 0.15",0.05
same,"Single channel open probability (Po), representative recording","[6]; absence of CaM, control Po 0.51",0.16
same,Hill-slope of [3H]ryanodine binding dose-response,"[5]; absence of CaM, oxidizing conditions (5 mM GSSG)",−2.9 ± 0.2
same,Hill-slope of [3H]ryanodine binding dose-response,"[5]; absence of CaM, reducing conditions (5 mM GSH)",−1.7 ± 0.04
same,Effect on [3H]ryanodine binding,[5]; presence of CaM,did not significantly alter
same,Hill-slope of [35S]CaM displacement,[2],2.3 ± 0.7
same,Effect on [35S]CaM binding to SR vesicles,[2],significantly decrease
same,Effect on glucose permeability of SR vesicles,[1]; 50 μM lysophospholipid,do not disrupt the permeability barrier
same,Ca2+ release from brain microsomes,[3],released a large amount of Ca^2+
same,IC50,[4]; read-out: IC50 in peptide binding assays,19.4 ± 1.4 µM
Cn1c(=O)c2c(ncn2C)n(C)c1=O [caffeine],Ca2+ release from brain microsomes,[7]; 5 mM caffeine,only had minor effects
CC(C)[C@@]1(O)[C@@H](OC(=O)c2ccc[nH]2)[C@@]2(O)[C@@]3(C)C[C@]4(O)O[C@@]5([C@H](O)[C@@H](C)CC[C@]35O)[C@@]2(O)[C@@]14C [ryanodine],Ca2+ release from brain microsomes,[7]; 1 μM ryanodine,only had minor effects
